Assay results from ChEMBL document CHEMBL3112440, “Design, synthesis, and SAR of a series of activated protein C (APC) inhibitors with selectivity against thrombin for the treatment of haemophilia” (Bioorg Med Chem Lett, 2014).
The source made the active and inactive calls. The calls are words filed in the database; no cut-off is given here.

Columns and labels:
[1] = target: T1, Vitamin K-dependent protein C (Homo sapiens, UniProt P04070); assay: Inhibition of human APC using S-2366 as substrate preincubated for 300 seconds followed by substrate addition measured after 40 mins by spectrophotometric analysis
[2] = target: T1, Vitamin K-dependent protein C; assay: Competitive inhibition of human APC using S-2366 as substrate
Procedure, shortened: (§1)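 Ki values were calculated from the IC50 values measured in the enzyme screening assays.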

[3] = target: T2, Coagulation factor XI (Homo sapiens, UniProt P03951); assay: Inhibition of human coagulation factor 11a using S-2366 as substrate preincubated for 300 seconds followed by substrate addition measured after 40 mins by spectrophotometric analysis
[4] = target: T3, Prothrombin (Homo sapiens, UniProt P00734); assay: Inhibition of human thrombin using S-2366 as substrate preincubated for 300 seconds followed by substrate addition measured after 40 mins by spectrophotometric analysis
[5] = target: T3, Prothrombin; assay: Competitive inhibition of human thrombin using S-2366 as substrate; procedure, shortened: as §1
[6] = species on record: Homo sapiens; assay: Selectivity ratio of IC50 for human thrombin to IC50 for human APC
[7] = target: T2, Coagulation factor XI; assay: Competitive inhibition of human coagulation factor 11a using S-2366 as substrate; procedure, shortened: as §1
[8] = target: T4, Coagulation factor X (Homo sapiens, UniProt P00742); assay: Competitive inhibition of human coagulation factor 10a using S-2765 as substrate; procedure, shortened: as §1
[9] = target: T4, Coagulation factor X; assay: Inhibition of human coagulation factor 10a using S-2765 as substrate preincubated for 300 seconds followed by substrate addition measured after 40 mins by spectrophotometric analysis
[10] = Lipophilicity, log D of the compound at pH 7.4 by chromatographic method; type: physicochemical; conditions: buffer
[11] = target: T5, Coagulation factor VII (Homo sapiens, UniProt P08709); assay: Inhibition of human coagulation factor 7a using spectrozyme as substrate preincubated for 300 seconds followed by substrate addition measured after 40 mins by spectrophotometric analysis in presence of tissue factor
T5 sequence (P08709 whole entry): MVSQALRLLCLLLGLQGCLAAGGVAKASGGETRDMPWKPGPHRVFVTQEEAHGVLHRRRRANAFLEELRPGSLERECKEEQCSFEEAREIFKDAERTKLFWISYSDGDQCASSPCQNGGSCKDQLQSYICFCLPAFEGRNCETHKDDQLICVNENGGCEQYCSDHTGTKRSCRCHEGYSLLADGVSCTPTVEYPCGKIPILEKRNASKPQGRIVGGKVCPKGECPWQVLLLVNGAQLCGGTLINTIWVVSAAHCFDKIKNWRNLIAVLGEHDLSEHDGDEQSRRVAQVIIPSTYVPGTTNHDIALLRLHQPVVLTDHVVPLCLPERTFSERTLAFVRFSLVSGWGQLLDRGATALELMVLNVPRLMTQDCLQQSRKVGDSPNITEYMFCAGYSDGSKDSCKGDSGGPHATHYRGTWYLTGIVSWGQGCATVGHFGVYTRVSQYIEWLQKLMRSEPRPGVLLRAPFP

[12] = target: Coagulation factor IX (Homo sapiens) (UniProt P00740); assay: Inhibition of coagulation factor 9a (unknown origin)-mediated hydrolysis of Z-D-Arg-Gly-Arg-pNA at 100 uM relative to control
[13] = test system: Plasma; assay: Antifibrinolytic activity in human citrated plasma assessed as prolongation of clot-lysis time at 28 uM by spectrophotometric analysis; type: functional, cell-free
Procedure, shortened: (§2)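 Citrated plasma from healthy volunteers. Tissue plasminogen activator was added to start plasmin generation, and clot-lysis time was recorded with test compound present (n = 2).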

[14] = target: T5, Coagulation factor VII; assay: Competitive inhibition of human coagulation factor 7a using spectrozyme as substrate; procedure, shortened: as §1
[15] = test system: Plasma; assay: Antifibrinolytic activity in human citrated plasma assessed as prolongation of clot-lysis time at 101 uM by spectrophotometric analysis; type: functional, cell-free; procedure, shortened: as §2

IC50 [1] | Ki [2] | IC50 [3] | IC50 [4] | Ki [5] | Ratio IC50 [6] | Ki [7] | Ki [8] | IC50 [9] | chromatographic logD [10] | IC50 [11] | inhibition [12] | Ki [14] | Structure (SMILES) | Activity [13] | Activity [15]
1.1 µM | 0.3 µM | 43 µM | 3.7 µM | 2 µM | 3.3 | 19 µM | 14 µM | 42 µM | – | – | – | – | N=C(N)c1ccc(CNC(=O)C(Cc2ccc(CN)cc2)NC(=O)[C@@H](CC2CCCCC2)NCC(=O)O)cc1 (mixture of isomers) | – | –
0.98 µM | 0.3 µM | – | 5.2 µM | 3 µM | 5.3 | – | – | – | – | – | – | – | N=C(N)c1ccc(CNC(=O)[C@H](Cc2ccc3ccccc3c2)NC(=O)[C@@H](CC2CCCCC2)NCC(=O)O)cc1 | – | –
1.6 µM | 0.5 µM | – | 1.9 µM | 1 µM | 1.2 | – | – | – | – | – | – | – | N=C(N)NCCC[C@H](NC(=O)[C@H](N)C1CCCCC1)C(=O)NCc1ccc(C(=N)N)cc1 | – | –
3.1 µM | 0.9 µM | – | 28 µM | 15 µM | 8.9 | – | – | – | – | – | – | – | N=C(N)c1ccc(CNC(=O)C(CCC2CCNCC2)NC(=O)[C@H](N)CC2CCCCC2)cc1 (mixture of isomers) | – | –
0.26 µM | 0.1 µM | 1.9 µM | 3.9 µM | 2 µM | 15 | 0.8 µM | 8 µM | 23 µM | 0.02 | – | – | – | N=C(N)c1ccc(CNC(=O)[C@H](Cc2ccc(O)cc2)NC(=O)[C@@H](CC2CCCCC2)NCC(=O)O)cc1 | – | –
0.13 µM | 0.04 µM | 0.58 µM | 0.9 µM | 0.5 µM | 6.9 | 0.3 µM | > 15 µM | > 44 µM | – | – | – | – | N=C(N)c1ccc(CNC(=O)[C@H](Cc2ccc(N)cc2)NC(=O)[C@@H](CC2CCCCC2)NCC(=O)O)cc1 | – | –
1.3 µM | – | 20 µM | – | – | – | – | – | 21 µM | – | 3.3 µM | – | – | N=C(N)c1ccc(CNC(=O)[C@@H]2CCN2C(=O)[C@H](NCC(=O)O)C2CCCCC2)cc1 | – | –
> 44 µM | – | – | > 44 µM | – | 1 | – | – | – | – | – | – | – | N=C(N)c1ccc(CNC(=O)[C@@H](CC2CCCN2)NC(=O)[C@@H](CC2CCCCC2)NCC(=O)O)cc1 (mixture of isomers) | – | –
0.47 µM | 0.1 µM | – | 1.3 µM | 1 µM | 2.8 | – | – | – | – | – | – | – | N=C(N)NCCC[C@H](NC(=O)[C@@H](CC1CCCCC1)NCC(=O)O)C(=O)NCc1ccc(C(=N)N)cc1 | – | –
0.92 µM | 0.3 µM | > 44 µM | 22 µM | 12 µM | 23 | > 19 µM | > 43 µM | > 130 µM | < 0 | > 133 µM | inactive | > 100 µM | N=C(N)c1ccc(CNC(=O)C(CCC2CCNCC2)NC(=O)[C@@H](CC2CCCCC2)NCC(=O)O)cc1 (mixture of isomers) | Active | –
3.1 µM | 0.9 µM | > 44 µM | 26 µM | 14 µM | 8.4 | > 19 µM | – | – | – | – | – | – | N=C(N)c1ccc(CNC(=O)[C@@H](NC(=O)[C@@H](CC2CCCCC2)NCC(=O)O)C2CCNCC2)cc1 | – | –
5.6 µM | 1.6 µM | – | 7 µM | 4 µM | 1.3 | – | – | – | – | – | – | – | N=C(N)c1ccc(CNC(=O)[C@H](CC2CCCN2)NC(=O)[C@@H](CC2CCCCC2)NCC(=O)O)cc1 (mixture of isomers) | – | –
1.7 µM | 0.5 µM | > 44 µM | 36 µM | 19 µM | 21 | > 19 µM | 16 µM | 48 µM | 0.93 | 8.9 µM | 40% | 7 µM | N=C(N)c1ccc(CNC(=O)C2(NC(=O)[C@H](NCC(=O)O)C3CCCCC3)Cc3ccccc3C2)cc1 | – | Active
1.3 µM | 0.4 µM | – | 12 µM | 6 µM | 9.1 | – | – | – | – | – | – | – | N=C(N)c1ccc(CNC(=O)C(CC2CCNCC2)NC(=O)[C@@H](CC2CCCCC2)NCC(=O)O)cc1 (mixture of isomers) | – | –
0.67 µM | 0.2 µM | – | 6.1 µM | 3 µM | 9.1 | – | – | – | – | – | – | – | N=C(N)c1ccc(CNC(=O)[C@H](Cc2ccccc2)NC(=O)[C@@H](CC2CCCCC2)NCC(=O)O)cc1 | – | –
1.1 µM | 0.3 µM | – | 12 µM | 6 µM | 11 | – | – | – | 1.97 | – | – | – | N=C(N)c1ccc(CNC(=O)[C@H](Cc2cccc3ccccc23)NC(=O)[C@@H](CC2CCCCC2)NCC(=O)O)cc1 | – | –
3.8 µM | 1.1 µM | – | 3.8 µM | 2 µM | 5.4 | – | – | – | – | – | – | – | N#Cc1ccc(CC(NC(=O)[C@@H](CC2CCCCC2)NCC(=O)O)C(=O)NCc2ccc(C(=N)N)cc2)cc1 (mixture of isomers) | – | –
2.8 µM | 0.8 µM | > 44 µM | 5.2 µM | 3 µM | 1.8 | > 19 µM | – | – | – | – | – | – | N=C(N)NCCC[C@H](NC(=O)[C@@H](CC1CCCCC1)NCCC(=O)O)C(=O)NCc1ccc(C(=N)N)cc1 | – | –
> 44 µM | – | – | > 44 µM | – | 1 | – | – | – | – | – | – | – | N=C(N)c1ccc(CNC(=O)C(CCC2CCNCC2)NC(=O)[C@@H](NCC(=O)O)C2CCCCC2)cc1 (mixture of isomers) | – | –
